Our source for the Ki, IC50 and Activity values is ChEMBL document CHEMBL1143981, “Exploring the potential of 3'-O-carboxy esters of thymidine as inhibitors of ribonuclease A and angiogenin” (Bioorg Med Chem, 2008).

Structures are written as SMILES. Activity calls are given as the source filed them. No cut-off for these calls is given here.

The term Ki denotes the equilibrium dissociation constant of an inhibitor or competing ligand from its target. A high value points to a looser hold on the target. What is called IC50 is the concentration at which inhibition is half-maximal. A lower IC50 goes with greater potency.

The target of test [1] is Ribonuclease pancreatic. The experiment in a line: Activity at RNase A. The procedure, abridged:
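Spectrophotometric kinetics with 2',3'-cCMP substrate in oligo(vinylsulfonic acid)-free 0.1 M Mes–NaOH, pH 6.0, with 0.1 M NaCl. RNase A was at 10 µM. Substrate ranged 0.14–0.28 mM with inhibitor 0–6.7 µM, or 0.13–0.25 mM with inhibitor 0–62 µM, depending on compound. Inhibition constants came from initial velocities via Eadie–Hofstee plots (V vs V/[S]), using the slopes.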

A short description of test [2]: Inhibition of RNase A by precipitation assay. The procedure, abridged:
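Yeast tRNA substrate (0.1 mg) in 0.1 M Tris–HCl, pH 7.5, with 5 mM EDTA and 10 µg HSA, 50 µl final. Enzyme (0.2 µM solution) was preincubated with inhibitor (225 µM solution) before addition. Reaction ran at 37 °C for 30 min. It was quenched with ice-cold 1.14 N perchloric acid containing 6 mM uranyl acetate, held on ice 30 min, then centrifuged at 4 °C.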

Test [3] addresses T1, Ribonuclease pancreatic (Homo sapiens) (UniProt P07998).
T1 sequence (whole entry): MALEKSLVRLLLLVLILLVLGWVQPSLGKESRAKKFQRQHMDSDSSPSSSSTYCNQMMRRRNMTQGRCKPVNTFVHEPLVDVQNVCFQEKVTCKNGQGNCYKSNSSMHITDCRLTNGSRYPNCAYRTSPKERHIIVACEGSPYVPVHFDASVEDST
The test is described as follows: Inhibition of RNase A assessed as tRNA degradation by agarose-gel based assay. In a few lines:
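RNase A (0.66 µM solution) was preincubated 6 h with 1.5 mM inhibitor solution, 50 µl total. An aliquot was then mixed with yeast tRNA (5.0 mg/ml, freshly dissolved in RNase-free water) for 30 min. Samples ran on 1.1% agarose, and undegraded tRNA was visualized by ethidium bromide staining under UV.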

In turn, `Cc1cn([C@H]2C[C@H](OP(=O)(O)O)[C@@H](CO)O2)c(=O)[nH]c1=O` registered a Ki in test [1] of 13.2 µM. For the same compound, in test [2], the IC50 was 167 µM.

The compound `Nc1ccn([C@@H]2O[C@H](CO)[C@@H](OP(=O)(O)O)[C@H]2O)c(=O)n1` showed a Ki in test [1] of 103 µM. The same compound registered an IC50 in test [2] of 312 µM. In test [3], the result was Active.

In turn, `Cc1cn([C@H]2C[C@H](OC(=O)c3ccccc3)[C@@H](CO)O2)c(=O)[nH]c1=O` came in with a Ki in test [1] of 95 µM. This compound also had an IC50 in test [2] of 341 µM. Further, the result in test [3] was Active.

In test [1], `CC(=O)O[C@H]1C[C@H](n2cc(C)c(=O)[nH]c2=O)O[C@@H]1CO` gave an inhibitory constant (Ki) of 42 µM. This compound showed a half-maximal inhibitory concentration (IC50) in test [2] of 197 µM. Besides, the result in test [3] was Active.
